Results: ChEMBL document CHEMBL4052826, “Design and Synthesis of Novel Reactive Oxygen Species Inducers for the Treatment of Pancreatic Ductal Adenocarcinoma” (J Med Chem, 2018)
The source made the active and inactive calls. The calls are words filed in the database; no cut-off is given here.

Experiments:
PANC-1 = test: Cytotoxicity against human PANC1 cells assessed as decrease in cell proliferation after 72 hrs by MTT assay; assay type: functional, cell-based; details: PANC-1, 72 h
Method in brief: (§1)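 MTT assay. Cells (3000–8000/well) attached overnight in RPMI1640 with 10% FBS; the GR line was kept with 200 nM gemcitabine. Serial dilutions (30 nM–10 μM for most lines) were applied for 72 h. MTT was added at a final 300 μg/mL for 3 h at 37°C, formazan was dissolved in DMSO and A570 read. Inhibition = (1 − OD treated/OD control) × 100. IC50 given as mean ± SD, three independent experiments.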

BXPC-3 = test: Cytotoxicity against human BxPC3 cells assessed as decrease in cell proliferation after 72 hrs by MTT assay; assay type: functional, cell-based; details: BXPC-3, 72 h; method in brief: as §1
MIA PaCa-2 [1] = test: Cytotoxicity against human MIAPaCa2 cells assessed as decrease in cell proliferation after 72 hrs by MTT assay; assay type: functional, cell-based; details: MIA PaCa-2, 72 h; method in brief: as §1
[2] = Cytotoxicity against HPDEC assessed as decrease in cell proliferation after 72 hrs by MTT assay; assay type: cell-based; details: Homo sapiens; method in brief: as §1
MIA PaCa-2 [3] = test: Cytotoxicity against gemcitabine-resistant human MIAPaCa2 cells assessed as decrease in cell proliferation after 72 hrs by MTT assay; assay type: functional, cell-based; details: MIA PaCa-2, 72 h; method in brief: as §1
MIA PaCa-2 [4] = test: Cytotoxicity against human MIAPaCa2 cells assessed as decrease in cell proliferation after 72 hrs in presence of NAC by MTT assay; assay type: functional, cell-based
Method in brief: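 MIA PaCa-2 cells were treated for 72 h with compound in the presence of 5 mM NAC. Viability was read by MTT (final 300 μg/mL, 3 h, A570). Mean ± SD of three independent experiments.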

[5] = Induction of compound aggregation
[6] = Induction of compound colloidal behavior
MIA PaCa-2 [7] = test: Induction of reactive oxygen species generation in human MIAPaCa2 cells at 1.1 to 10 uM after 24 hrs in presence of NAC by H2DCFDA reactivity assay; assay type: functional, cell-based
Method in brief: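 H2DCFDA assay. Trypsinized MIA PaCa-2 cells in suspension were loaded with 20 μM H2DCFDA for 30 min at 37°C, washed and plated at 20,000/well. After 30 min they were treated with compound at 10, 3.3 or 1.1 μM. Fluorescence was read at 493/523 nm over time. DMSO basal and unstained controls were included. NAC pretreatment, where used, was 5 mM for 30 min. Duplicates, three independent experiments.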

Compound	IC50 (PANC-1) [nM]	IC50 (BXPC-3) [µM]	IC50 (MIA PaCa-2 [1]) [µM]	IC50 [2] [µM]	IC50 (MIA PaCa-2 [3]) [µM]	Activity (MIA PaCa-2 [4])	Activity [5]	Activity [6]	Activity (MIA PaCa-2 [7])
O=C1C(Nc2cccc(B(O)O)c2)=CC(=O)c2ncncc21	9000	> 10	> 10	–	–	–	–	–	–
O=C1C(Nc2ccc(CO)cc2)=CC(=O)c2ncncc21	1000	5.7	3.5	–	–	–	–	–	–
Nc1ccc(C(=O)NCCC[P+](c2ccccc2)(c2ccccc2)c2ccccc2)cc1	> 30000	> 30	> 30	–	–	–	–	–	–
Nc1ccc(-c2ccc(NC3=CC(=O)c4ncncc4C3=O)cc2)cc1	3700	3.5	2.5	–	–	–	–	–	–
CCOC(=O)c1ccc(NC2=CC(=O)c3ncncc3C2=O)cc1	1600	5.9	5.5	–	–	–	–	–	–
O=C1C(NCc2ccc(F)cc2)=CC(=O)c2ncncc21	1000	1.4	1.7	–	–	–	–	–	–
COc1ccc(NC2=CC(=O)c3ncncc3C2=O)cc1OC	900	1.5	1.8	–	–	–	–	–	–
O=C1C(Nc2ccc(-c3ccc(F)cc3)cc2)=CC(=O)c2ncncc21	3200	4.4	3.5	–	–	–	–	–	–
O=C1C(Nc2ccc(Oc3ccccc3)cc2)=CC(=O)c2ncncc21	1800	3.6	3.7	–	–	–	–	–	–
O=C(NCCC[P+](c1ccccc1)(c1ccccc1)c1ccccc1)c1ccc(NC2=CC(=O)c3ncncc3C2=O)cc1	11700	21.5	15.3	18.3	17.7	–	–	–	–
OO	–	–	–	–	–	inactive	–	–	–
COc1cc(NC2=CC(=O)c3ncncc3C2=O)cc(OC)c1OC	800	1.6	1.5	3.2	2	inactive	Active	Active	inactive
Nc1cccc(C(=O)NCCC[P+](c2ccccc2)(c2ccccc2)c2ccccc2)c1	> 30000	> 30	> 30	–	–	–	–	–	–
COc1cccc(NC2=CC(=O)c3ncncc3C2=O)c1	600	1.8	1.8	–	–	–	–	–	–
COc1ccc(-c2ccc(NC3=CC(=O)c4ncncc4C3=O)cc2)cc1	2300	3.5	2.1	–	–	–	–	–	–
CCc1ccc(-c2ccc(NC3=CC(=O)c4ncncc4C3=O)cc2)cc1	1200	3.1	2	–	–	–	–	–	–
COc1cc(NC2=CC(=O)c3ncncc3C2=O)cc(OC)c1	7200	16.3	7.7	–	–	–	–	–	–
COc1ccc(NC2=CC(=O)c3ncncc3C2=O)cc1	800	1.7	1.9	–	–	–	–	–	–
Cc1ccc(-c2ccc(NC3=CC(=O)c4ncncc4C3=O)cc2F)cc1	4800	5	4.6	–	–	–	–	–	–
O=C1C=CC(=O)c2ncncc21	18000	19.4	9.4	–	–	–	–	–	–
O=C1C(Nc2ccc(OC(F)(F)F)cc2)=CC(=O)c2ncncc21	900	0.9	1.4	–	–	–	–	–	–
COC(=O)c1ccc(NC2=CC(=O)c3ncncc3C2=O)cc1	1100	5.8	2.2	–	–	–	–	–	–
NC(=O)c1ccc(NC2=CC(=O)c3ncncc3C2=O)cc1	6300	> 10	8	–	–	–	–	–	–
NS(=O)(=O)c1ccc(NC2=CC(=O)c3ncncc3C2=O)cc1	> 10000	> 10	> 10	–	–	–	–	–	–
O=C(NCCC[P+](c1ccccc1)(c1ccccc1)c1ccccc1)c1cccc(NC2=CC(=O)c3ncncc3C2=O)c1	14300	21.3	–	24.3	16.2	–	–	–	–
